Each block holds one compound with its values, some of them ahead of it. Active and inactive are the calls of the source. The rule behind the calls is not given here.
Key:
Liver [1] = test: Biodistribution in ddY mouse liver at 0.1 to 0.4 uCi, iv after 2 mins by gamma counting; assay type: ADME, organism-based; settings: in vivo
In short: (§1)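 [125I]ligand (0.1–0.4 µCi) in 100 µL PBS (pH 7.4) containing 30 µL DMSO, injected into the tail vein of ddY mice (5 weeks, 22–25 g). Mice sacrificed at 2, 10, 30 and 60 min. Organs removed, weighed and gamma-counted. Values are % injected dose per gram, except stomach as % dose per organ. Mean (SD) of 3–6 mice per time point.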

Intestine [2] = test: Biodistribution in ddY mouse intestine at 0.1 to 0.4 uCi, iv after 10 mins by gamma counting; assay type: ADME, organism-based; settings: in vivo; in short: as §1
Pancreas [3] = test: Biodistribution in ddY mouse pancreas at 0.1 to 0.4 uCi, iv after 30 mins by gamma counting; assay type: ADME, organism-based; settings: in vivo, 0.5 h; in short: as §1
Pancreas [4] = test: Biodistribution in ddY mouse pancreas at 0.1 to 0.4 uCi, iv after 2 mins by gamma counting; assay type: ADME, organism-based; settings: in vivo; in short: as §1
Brain [5] = test: Biodistribution in ddY mouse brain at 0.1 to 0.4 uCi, iv after 60 mins by gamma counting; assay type: ADME, organism-based; settings: in vivo, 1 h; in short: as §1
Brain [6] = test: Biodistribution in ddY mouse brain at 0.1 to 0.4 uCi, iv after 10 mins by gamma counting; assay type: ADME, organism-based; settings: in vivo; in short: as §1
Liver [7] = test: Biodistribution in ddY mouse liver at 0.1 to 0.4 uCi, iv after 30 mins by gamma counting; assay type: ADME, organism-based; settings: in vivo, 0.5 h; in short: as §1
Stomach [8] = test: Biodistribution in ddY mouse stomach assessed per organ at 0.1 to 0.4 uCi, iv after 30 mins by gamma counting; assay type: ADME, organism-based; settings: in vivo, 0.5 h; in short: as §1
Stomach [9] = test: Biodistribution in ddY mouse stomach assessed per organ at 0.1 to 0.4 uCi, iv after 60 mins by gamma counting; assay type: ADME, organism-based; settings: in vivo, 1 h; in short: as §1
Heart [10] = test: Biodistribution in ddY mouse heart at 0.1 to 0.4 uCi, iv after 10 mins by gamma counting; assay type: ADME, organism-based; settings: in vivo; in short: as §1
Heart [11] = test: Biodistribution in ddY mouse heart at 0.1 to 0.4 uCi, iv after 2 mins by gamma counting; assay type: ADME, organism-based; settings: in vivo; in short: as §1
Lung [12] = test: Biodistribution in ddY mouse lung at 0.1 to 0.4 uCi, iv after 10 mins by gamma counting; assay type: ADME, organism-based; settings: in vivo; in short: as §1
Liver [13] = test: Biodistribution in ddY mouse liver at 0.1 to 0.4 uCi, iv after 10 mins by gamma counting; assay type: ADME, organism-based; settings: in vivo; in short: as §1
[14] = biological target: T1, Amyloid-beta precursor protein (Homo sapiens, UniProt P05067); test: Binding affinity to amyloid beta aggregate (unknown origin) by centrifugation method
In short: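 Aβ(1-42) aggregated at 0.25 mg/mL in pH 7.4 buffer (10 mM sodium phosphate, 1 mM EDTA), 37 °C for 42 h with shaking. [125I]ligand at 4–500 nM final (set with unlabelled compound) in 10% EtOH incubated with aggregates 2 h at room temperature. Centrifuged 16,000 rpm, 10 min; supernatant gamma-counted for bound/free ratio. Nonspecific binding with 10 µM unlabelled ligand. Kd and Bmax from Scatchard analysis.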

Spleen [15] = test: Biodistribution in ddY mouse spleen at 0.1 to 0.4 uCi, iv after 30 mins by gamma counting; assay type: ADME, organism-based; settings: in vivo, 0.5 h; in short: as §1
Spleen [16] = test: Biodistribution in ddY mouse spleen at 0.1 to 0.4 uCi, iv after 10 mins by gamma counting; assay type: ADME, organism-based; settings: in vivo; in short: as §1
Heart [17] = test: Biodistribution in ddY mouse heart at 0.1 to 0.4 uCi, iv after 30 mins by gamma counting; assay type: ADME, organism-based; settings: in vivo, 0.5 h; in short: as §1
Kidney [18] = test: Biodistribution in ddY mouse kidney at 0.1 to 0.4 uCi, iv after 10 mins by gamma counting; assay type: ADME, organism-based; settings: in vivo; in short: as §1
Blood [19] = test: Biodistribution in ddY mouse blood at 0.1 to 0.4 uCi, iv after 60 mins by gamma counting; assay type: ADME, organism-based; settings: in vivo, 1 h; in short: as §1
Liver [20] = test: Biodistribution in ddY mouse liver at 0.1 to 0.4 uCi, iv after 60 mins by gamma counting; assay type: ADME, organism-based; settings: in vivo, 1 h; in short: as §1
Kidney [21] = test: Biodistribution in ddY mouse kidney at 0.1 to 0.4 uCi, iv after 30 mins by gamma counting; assay type: ADME, organism-based; settings: in vivo, 0.5 h; in short: as §1
Stomach [22] = test: Biodistribution in ddY mouse stomach assessed per organ at 0.1 to 0.4 uCi, iv after 2 mins by gamma counting; assay type: ADME, organism-based; settings: in vivo; in short: as §1
Spleen [23] = test: Biodistribution in ddY mouse spleen at 0.1 to 0.4 uCi, iv after 2 mins by gamma counting; assay type: ADME, organism-based; settings: in vivo; in short: as §1
Stomach [24] = test: Biodistribution in ddY mouse stomach assessed per organ at 0.1 to 0.4 uCi, iv after 10 mins by gamma counting; assay type: ADME, organism-based; settings: in vivo; in short: as §1
Blood [25] = test: Biodistribution in ddY mouse blood at 0.1 to 0.4 uCi, iv after 10 mins by gamma counting; assay type: ADME, organism-based; settings: in vivo; in short: as §1
Brain [26] = test: Biodistribution in ddY mouse brain at 0.1 to 0.4 uCi, iv after 30 mins by gamma counting; assay type: ADME, organism-based; settings: in vivo, 0.5 h; in short: as §1
Pancreas [27] = test: Biodistribution in ddY mouse pancreas at 0.1 to 0.4 uCi, iv after 60 mins by gamma counting; assay type: ADME, organism-based; settings: in vivo, 1 h; in short: as §1
Lung [28] = test: Biodistribution in ddY mouse lung at 0.1 to 0.4 uCi, iv after 2 mins by gamma counting; assay type: ADME, organism-based; settings: in vivo; in short: as §1
Lung [29] = test: Biodistribution in ddY mouse lung at 0.1 to 0.4 uCi, iv after 30 mins by gamma counting; assay type: ADME, organism-based; settings: in vivo, 0.5 h; in short: as §1
Blood [30] = test: Biodistribution in ddY mouse blood at 0.1 to 0.4 uCi, iv after 2 mins by gamma counting; assay type: ADME, organism-based; settings: in vivo; in short: as §1
Pancreas [31] = test: Biodistribution in ddY mouse pancreas at 0.1 to 0.4 uCi, iv after 10 mins by gamma counting; assay type: ADME, organism-based; settings: in vivo; in short: as §1
Brain [32] = test: Biodistribution in ddY mouse brain at 0.1 to 0.4 uCi, iv after 2 mins by gamma counting; assay type: ADME, organism-based; settings: in vivo; in short: as §1
Heart [33] = test: Biodistribution in ddY mouse heart at 0.1 to 0.4 uCi, iv after 60 mins by gamma counting; assay type: ADME, organism-based; settings: in vivo, 1 h; in short: as §1
Kidney [34] = test: Biodistribution in ddY mouse kidney at 0.1 to 0.4 uCi, iv after 2 mins by gamma counting; assay type: ADME, organism-based; settings: in vivo; in short: as §1
Kidney [35] = test: Biodistribution in ddY mouse kidney at 0.1 to 0.4 uCi, iv after 60 mins by gamma counting; assay type: ADME, organism-based; settings: in vivo, 1 h; in short: as §1
Blood [36] = test: Biodistribution in ddY mouse blood at 0.1 to 0.4 uCi, iv after 30 mins by gamma counting; assay type: ADME, organism-based; settings: in vivo, 0.5 h; in short: as §1
[37] = n-octanol-sodium phosphate buffer partition co-efficient, log D of the compound at pH 7.4 by shake flask method; assay type: physicochemical
In short: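 Shake-flask partition between n-octanol and sodium phosphate buffer, pH 7.4, shaken 10 min at room temperature, then centrifuged. Weighed 0.5 mL samples of each layer counted. log D from the ratio of cpm per gram of octanol to cpm per gram of buffer; n = 3.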

Intestine [38] = test: Biodistribution in ddY mouse intestine at 0.1 to 0.4 uCi, iv after 2 mins by gamma counting; assay type: ADME, organism-based; settings: in vivo; in short: as §1
Intestine [39] = test: Biodistribution in ddY mouse intestine at 0.1 to 0.4 uCi, iv after 60 mins by gamma counting; assay type: ADME, organism-based; settings: in vivo, 1 h; in short: as §1
Spleen [40] = test: Biodistribution in ddY mouse spleen at 0.1 to 0.4 uCi, iv after 60 mins by gamma counting; assay type: ADME, organism-based; settings: in vivo, 1 h; in short: as §1
Lung [41] = test: Biodistribution in ddY mouse lung at 0.1 to 0.4 uCi, iv after 60 mins by gamma counting; assay type: ADME, organism-based; settings: in vivo, 1 h; in short: as §1
Intestine [42] = test: Biodistribution in ddY mouse intestine at 0.1 to 0.4 uCi, iv after 30 mins by gamma counting; assay type: ADME, organism-based; settings: in vivo, 0.5 h; in short: as §1
[43] = biological target: T1, Amyloid-beta precursor protein; test: Displacement of [125I]IMPY from amyloid beta (1 to 42) (unknown origin) after 3 hrs by gamma counting
In short: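 Filtered through GF/B filters and bound radioactivity gamma-counted. IC50 from displacement curves of three independent experiments; Ki calculated with the Cheng–Prusoff equation.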

Mus musculus [44] = species: Mus musculus; test: Binding affinity to amyloid beta plaques in Tg2576 transgenic mouse brain at 100 uM after 3 to 10 hrs using Thioflavin S staining by fluorescence microscopy; assay type: tissue-based
In short: (§2)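 Brains of female Tg2576 mice (32 months) or wild-type controls (30 months) removed after decapitation and frozen in powdered dry ice. 10 µm sections incubated with compound (100 µM) for 3–10 h, then washed twice for 5 min in 50% EtOH or 50% DMSO. Fluorescence imaged with a GFP filter set (ex 470 nm, em >535 nm). Adjacent sections stained with thioflavin S to confirm plaques.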

Mus musculus [45] = species: Mus musculus; test: Binding affinity to amyloid beta plaques in wild type mouse brain at 100 uM after 3 to 10 hrs using Thioflavin S staining by fluorescence microscopy; assay type: tissue-based; in short: as §2

T1 sequence (P05067 whole entry): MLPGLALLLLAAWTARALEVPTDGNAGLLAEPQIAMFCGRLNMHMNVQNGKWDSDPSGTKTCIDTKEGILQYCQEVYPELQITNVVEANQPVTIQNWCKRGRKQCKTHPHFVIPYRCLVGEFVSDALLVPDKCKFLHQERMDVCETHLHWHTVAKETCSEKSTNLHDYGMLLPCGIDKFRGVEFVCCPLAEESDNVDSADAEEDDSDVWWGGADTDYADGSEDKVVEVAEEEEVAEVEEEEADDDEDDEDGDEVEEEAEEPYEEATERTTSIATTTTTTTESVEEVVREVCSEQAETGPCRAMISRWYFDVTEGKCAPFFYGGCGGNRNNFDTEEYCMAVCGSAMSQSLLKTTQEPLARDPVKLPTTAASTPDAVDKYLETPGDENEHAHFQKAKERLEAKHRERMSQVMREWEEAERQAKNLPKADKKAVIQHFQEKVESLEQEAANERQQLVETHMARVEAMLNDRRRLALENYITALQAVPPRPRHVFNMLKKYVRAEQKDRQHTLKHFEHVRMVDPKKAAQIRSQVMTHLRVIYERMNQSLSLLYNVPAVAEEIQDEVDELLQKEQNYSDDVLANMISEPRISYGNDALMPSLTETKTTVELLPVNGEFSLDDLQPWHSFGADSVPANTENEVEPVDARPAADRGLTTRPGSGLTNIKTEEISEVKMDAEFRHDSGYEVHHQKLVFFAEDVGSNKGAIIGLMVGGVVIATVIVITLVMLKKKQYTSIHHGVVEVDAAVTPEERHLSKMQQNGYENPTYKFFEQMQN

- Drug uptake (Liver [1]): 8.15 % ID/g
- Drug uptake (Intestine [2]): 2.55 % ID/g
- Drug uptake (Pancreas [3]): 7.67 % ID/g
- Drug uptake (Pancreas [4]): 4.76 % ID/g
- Drug uptake (Brain [5]): 0.28 % ID/g
- Drug uptake (Brain [6]): 0.33 % ID/g
- Drug uptake (Liver [7]): 11.02 % ID/g
- Drug uptake (Stomach [8]): 1.48 %ID
- Drug uptake (Stomach [9]): 1.24 %ID
- Drug uptake (Heart [10]): 13.09 % ID/g
- Drug uptake (Heart [11]): 15.53 % ID/g
- Drug uptake (Lung [12]): 59.55 % ID/g
- Drug uptake (Liver [13]): 9.7 % ID/g
- Kd [14]: 0.0484 µM
- Drug uptake (Spleen [15]): 10.88 % ID/g
- Drug uptake (Spleen [16]): 9.38 % ID/g
- Drug uptake (Heart [17]): 7 % ID/g
- Drug uptake (Kidney [18]): 13.58 % ID/g
- Drug uptake (Blood [19]): 0.52 % ID/g
- Drug uptake (Liver [20]): 11.61 % ID/g
- Drug uptake (Kidney [21]): 13.93 % ID/g
- Drug uptake (Stomach [22]): 1.18 %ID
- Drug uptake (Spleen [23]): 6.14 % ID/g
- Drug uptake (Stomach [24]): 1.33 %ID
- Drug uptake (Blood [25]): 1.85 % ID/g
- Drug uptake (Brain [26]): 0.24 % ID/g
- Drug uptake (Pancreas [27]): 6.32 % ID/g
- Drug uptake (Lung [28]): 73.08 % ID/g
- Drug uptake (Lung [29]): 35.64 % ID/g
- Drug uptake (Blood [30]): 4.21 % ID/g
- Drug uptake (Pancreas [31]): 5.85 % ID/g
- Drug uptake (Brain [32]): 0.32 % ID/g
- Drug uptake (Heart [33]): 3.96 % ID/g
- Drug uptake (Kidney [34]): 10.23 % ID/g
- Drug uptake (Kidney [35]): 12.19 % ID/g
- Drug uptake (Blood [36]): 0.73 % ID/g
- logD [37]: 1.11
- Drug uptake (Intestine [38]): 1.89 % ID/g
- Drug uptake (Intestine [39]): 5.59 % ID/g
- Drug uptake (Spleen [40]): 11.17 % ID/g
- Drug uptake (Lung [41]): 25.58 % ID/g
- Drug uptake (Intestine [42]): 4.4 % ID/g
Compound: CCN(CC)CCCC(C)Nc1c2ccc([125I])cc2nc2ccc(OC)cc12 (stereo not given)

- Ki [43]: 0.353 µM
- Activity (Mus musculus [44]): Active
- Activity (Mus musculus [45]): inactive
Compound: CCN(CC)CCCC(C)Nc1c2ccc(I)cc2nc2ccc(OC)cc12 (stereo not given)

Reference: ChEMBL document CHEMBL2321753, “Synthesis and biological evaluation of radioiodinated quinacrine-based derivatives for SPECT imaging of Aβ plaques” (Eur J Med Chem, 2013)
